ChEMBL document CHEMBL1127320, “Dual-action cephalosporins incorporating a 3'-tertiary-amine-linked quinolone” (J Med Chem, 1994)
Converted amounts (≈) assume the structure as drawn.

Experiments:
Citrobacter freundii = experiment: In vitro minimum inhibitory concentration was measured against Citrobacter freundii BS-16 (beta lactamase producer) strain.; type: functional
Procedure, shortened: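 MICs were determined by agar dilution with 2-fold dilutions giving final 128–0.0156 µg/mL, extended to 0.000977 µg/mL where needed. Streptococci were tested on brain heart infusion agar plus 20 units/mL catalase, Proteus on Mueller-Hinton with 3% agar, and others on Mueller-Hinton agar. Inocula were 100-fold-diluted overnight cultures, about 3 × 10^4 CFU/spot, read after overnight incubation at 36 °C.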

Enterococcus faecalis = experiment: In vitro minimum inhibitory concentration was measured against Enterococcus faecalis ATCC 29212 strain.; type: functional
Procedure, shortened: (§1)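 Streptococci were tested on brain heart infusion agar plus 20 units/mL catalase, Proteus on Mueller-Hinton with 3% agar, and others on Mueller-Hinton agar. Inocula were 100-fold-diluted overnight cultures, about 3 × 10^4 CFU/spot, read after overnight incubation at 36 °C.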

Klebsiella pneumoniae [1] = experiment: Tested for its efficacy against systemic murine infection caused by Klebsiella pneumoniae A; type: functional
Procedure, shortened: (§2)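 CD1 Swiss albino mice (18-20 g) were infected intraperitoneally with 0.5 mL of diluted culture. Within 5 min they received 1.0 mL test solution subcutaneously at the dorsal neck, in dilutions spanning 250–0.05 mg/kg. P. aeruginosa groups received a second dose at 3 h. Groups were six mice. ED50 was calculated by Reed–Muench interpolation of cumulative survival.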

Klebsiella pneumoniae [2] = experiment: In vitro minimum inhibitory concentration was measured against Klebsiella pneumoniae A strain.; type: functional; procedure, shortened: as §1
Micrococcus luteus = experiment: In vitro minimum inhibitory concentration was measured against Micrococcus luteus ATCC 9341 strain.; type: functional; procedure, shortened: as §1
Proteus mirabilis = experiment: In vitro minimum inhibitory concentration was measured against Proteus mirabilis 90 strain.; type: functional; procedure, shortened: as §1
Pseudomonas aeruginosa = experiment: Tested for its efficacy against systemic murine infection caused by Pseudomonas aeruginosa 8780.; type: functional; procedure, shortened: as §2
Serratia marcescens [3] = experiment: In vitro minimum inhibitory concentration was measured against Serratia marcescens 1071(beta lactamase producer) strain.; type: functional; procedure, shortened: as §1
Streptococcus pneumoniae [4] = experiment: Tested for its efficacy against systemic murine infection caused by Streptococcus pneumoniae 6301.; type: functional; procedure, shortened: as §2
Serratia marcescens [5] = experiment: Tested for its efficacy against systemic murine infection caused by Serratia marcescens SM.; type: functional; procedure, shortened: as §2
Staphylococcus aureus [6] = experiment: In vitro minimum inhibitory concentration was measured against Staphylococcus aureus 67-0 (Methicillin resistant) strain.; type: functional
Staphylococcus aureus [7] = experiment: In vitro minimum inhibitory concentration was measured against Staphylococcus aureus 753 (Methicillin resistant) strain.; type: functional
Streptococcus pneumoniae [8] = experiment: In vitro minimum inhibitory concentration was measured against Streptococcus pneumoniae 6301 strain; type: functional; procedure, shortened: as §1
Staphylococcus aureus [9] = experiment: Tested for its efficacy against systemic murine infection caused by Staphylococcus aureus smith.; type: functional; procedure, shortened: as §2
Streptococcus pyogenes = experiment: In vitro minimum inhibitory concentration was measured against Streptococcus pyogenes 4 strain.; type: functional; procedure, shortened: as §1
[10] = molecular target: T1, Penicillin-binding protein 1A (Escherichia coli K-12) (UniProt P02918); experiment: Affinity against penicillin binding protein 1a of Escherichia coli UB1005 (DC0) was evaluated.
T1 sequence (whole entry): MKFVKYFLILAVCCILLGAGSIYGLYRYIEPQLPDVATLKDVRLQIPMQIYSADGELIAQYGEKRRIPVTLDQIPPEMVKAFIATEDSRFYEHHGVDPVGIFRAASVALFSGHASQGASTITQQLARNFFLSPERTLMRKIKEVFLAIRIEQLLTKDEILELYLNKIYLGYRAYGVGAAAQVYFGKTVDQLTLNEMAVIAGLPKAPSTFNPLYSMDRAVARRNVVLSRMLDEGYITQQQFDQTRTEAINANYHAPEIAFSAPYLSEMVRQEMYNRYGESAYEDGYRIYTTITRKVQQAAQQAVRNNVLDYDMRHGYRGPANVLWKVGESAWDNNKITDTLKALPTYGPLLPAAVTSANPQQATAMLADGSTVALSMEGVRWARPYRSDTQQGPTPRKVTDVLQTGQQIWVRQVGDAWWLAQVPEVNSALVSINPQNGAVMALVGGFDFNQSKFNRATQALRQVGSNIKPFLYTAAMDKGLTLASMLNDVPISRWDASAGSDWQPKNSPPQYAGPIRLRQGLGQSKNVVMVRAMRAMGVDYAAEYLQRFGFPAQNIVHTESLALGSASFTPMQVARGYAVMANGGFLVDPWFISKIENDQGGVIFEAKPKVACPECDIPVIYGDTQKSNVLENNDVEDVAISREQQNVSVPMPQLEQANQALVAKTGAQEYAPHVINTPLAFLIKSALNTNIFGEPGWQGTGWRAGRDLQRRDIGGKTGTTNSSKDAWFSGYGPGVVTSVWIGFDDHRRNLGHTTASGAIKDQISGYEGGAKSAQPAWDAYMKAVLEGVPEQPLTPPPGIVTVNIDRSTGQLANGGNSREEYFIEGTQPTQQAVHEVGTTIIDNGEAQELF
Procedure, shortened: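 Solubilized membranes from sonicated E. coli UB1005 were used. Binding to penicillin-binding proteins was measured as inhibition of [14C]penicillin G binding.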

[11] = molecular target: T2, Penicillin-binding protein 1B (Escherichia coli K-12) (UniProt P02919); experiment: Affinity for penicillin binding protein 1b of Escherichia coli UB1005 (DC0) was evaluated.; design: unit not given here
T2 sequence (whole entry): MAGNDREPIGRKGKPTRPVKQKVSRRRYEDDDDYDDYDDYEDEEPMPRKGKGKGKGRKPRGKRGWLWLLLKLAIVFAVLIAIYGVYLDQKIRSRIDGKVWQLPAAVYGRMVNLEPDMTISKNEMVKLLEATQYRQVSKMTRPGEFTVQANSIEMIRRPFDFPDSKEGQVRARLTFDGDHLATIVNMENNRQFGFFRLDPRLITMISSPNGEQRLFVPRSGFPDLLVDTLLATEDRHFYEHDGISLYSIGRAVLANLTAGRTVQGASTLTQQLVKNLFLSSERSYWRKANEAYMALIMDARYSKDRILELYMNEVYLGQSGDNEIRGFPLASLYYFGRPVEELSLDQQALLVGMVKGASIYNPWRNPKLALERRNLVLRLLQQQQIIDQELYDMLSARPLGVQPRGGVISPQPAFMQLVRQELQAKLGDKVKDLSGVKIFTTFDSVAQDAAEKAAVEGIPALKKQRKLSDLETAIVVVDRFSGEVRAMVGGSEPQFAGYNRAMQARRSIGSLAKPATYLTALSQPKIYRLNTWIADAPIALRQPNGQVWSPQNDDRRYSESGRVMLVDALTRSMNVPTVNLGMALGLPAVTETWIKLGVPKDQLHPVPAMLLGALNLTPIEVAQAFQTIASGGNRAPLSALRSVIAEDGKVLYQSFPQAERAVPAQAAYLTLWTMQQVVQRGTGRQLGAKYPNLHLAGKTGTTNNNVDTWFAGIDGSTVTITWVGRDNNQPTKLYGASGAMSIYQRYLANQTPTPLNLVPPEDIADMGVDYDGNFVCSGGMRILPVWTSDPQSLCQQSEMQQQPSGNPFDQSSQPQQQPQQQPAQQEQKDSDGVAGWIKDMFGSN
Procedure, shortened: (§3)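 Solubilised membranes from sonicated E. coli UB1005 served as the binding-protein source. Binding was read as inhibition of [14C]penicillin G binding.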

[12] = molecular target: T3, Peptidoglycan D,D-transpeptidase MrdA (Escherichia coli K-12) (UniProt P0AD65); experiment: Affinity for penicillin binding protein 2 of Escherichia coli UB1005 (DC0) was evaluated.; design: unit not given here; procedure, shortened: as §3
T3 sequence (whole entry): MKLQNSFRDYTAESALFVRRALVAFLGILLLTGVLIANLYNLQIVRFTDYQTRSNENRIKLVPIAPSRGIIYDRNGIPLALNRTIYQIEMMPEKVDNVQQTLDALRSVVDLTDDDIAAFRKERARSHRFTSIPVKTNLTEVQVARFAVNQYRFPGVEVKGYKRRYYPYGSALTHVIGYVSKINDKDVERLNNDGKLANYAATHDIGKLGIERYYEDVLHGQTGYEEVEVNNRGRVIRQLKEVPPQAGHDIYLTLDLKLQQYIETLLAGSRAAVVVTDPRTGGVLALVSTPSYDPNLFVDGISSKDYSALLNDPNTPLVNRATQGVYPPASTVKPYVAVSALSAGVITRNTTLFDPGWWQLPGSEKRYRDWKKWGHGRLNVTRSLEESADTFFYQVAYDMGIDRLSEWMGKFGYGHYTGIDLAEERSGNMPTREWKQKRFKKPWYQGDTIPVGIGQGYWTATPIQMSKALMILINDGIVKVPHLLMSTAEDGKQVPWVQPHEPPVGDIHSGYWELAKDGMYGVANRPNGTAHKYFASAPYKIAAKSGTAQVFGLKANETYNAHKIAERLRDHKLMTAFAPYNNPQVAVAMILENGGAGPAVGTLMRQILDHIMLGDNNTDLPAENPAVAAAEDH

Escherichia coli = experiment: Minimum inhibitory concentration against E. coli UB1005 (DC0)

Structure (SMILES) | MIC (Citrobacter freundii) [µg/mL] | MIC (Enterococcus faecalis) [µg/mL] | ED50 (Klebsiella pneumoniae [1]) [mg/kg] | MIC (Klebsiella pneumoniae [2]) [µg/mL] | MIC (Micrococcus luteus) [µg/mL] | MIC (Proteus mirabilis) [µg/mL] | ED50 (Pseudomonas aeruginosa) [mg/kg] | MIC (Serratia marcescens [3]) [µg/mL] | ED50 (Streptococcus pneumoniae [4]) [mg/kg] | ED50 (Serratia marcescens [5]) [mg/kg] | MIC (Staphylococcus aureus [6]) [µg/mL] | MIC (Staphylococcus aureus [7]) [µg/mL] | MIC (Streptococcus pneumoniae [8]) [µg/mL] | ED50 (Staphylococcus aureus [9]) [mg/kg] | MIC (Streptococcus pyogenes) [µg/mL] | Binding affinity [10] | Binding affinity [11] | Binding affinity [12] | MIC (Escherichia coli) [µg/mL]
O=C(O)c1cn(C2CC2)c2cc(N3CCNCC3)c(F)cc2c1=O [CIPROFLOXACIN] | 0.031 (≈ 0.0936 µM) | 1 (≈ 3.02 µM) | 1 | 0.25 (≈ 0.754 µM) | 2 (≈ 6.04 µM) | 0.063 (≈ 0.19 µM) | 4 | 0.063 (≈ 0.19 µM) | > 100 | < 0.5 | 0.5 (≈ 1.51 µM) | 0.25 (≈ 0.754 µM) | 1 (≈ 3.02 µM) | 3 | 0.5 (≈ 1.51 µM) | – | – | – | –
CCN1CCN(C(=O)N[C@@H](C(=O)N[C@@H]2C(=O)N3C(C(=O)O)=C(CSc4nnnn4C)CS[C@H]23)c2ccc(O)cc2)C(=O)C1=O | – | – | – | – | – | – | – | – | – | – | – | – | – | – | – | 10 | 10 | 2 | 0.031 (≈ 0.048 µM)
